# Assays:
# [1] = biological target: T1, mDia1-FH2 (Mus musculus, UniProt O08808); experiment: pyrene-actin polymerization assay, actin assembly by mDia1-FH2; format: biochemical
# Method in brief: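 Recombinant mouse mDia1 FH2 domain (aa 748–1175) at 2.5 nM with 4 μM actin (5% pyrene-labelled), across a range of test compound concentrations. Polymerization followed by pyrene fluorescence (emission 410 nm). Signal corrected for quenching by the test compound. Dose-response curves calculated from the polymerization curves give IC50 and Hill coefficient.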
# [2] = biological target: actin (Oryctolagus cuniculus, UniProt P68135); experiment: spontaneous polymerization of actin alone; format: biochemical; details: concentrations up to 50 μM
# [3] = biological target: mDia2-FH2 (Mus musculus, UniProt Q9Z207); experiment: pyrene-actin polymerization assay, actin assembly by mDia2-FH2; format: biochemical; details: potency and Hill coefficients
# Chain of mDia2-FH2 (Q9Z207 615-1013 limits assumed): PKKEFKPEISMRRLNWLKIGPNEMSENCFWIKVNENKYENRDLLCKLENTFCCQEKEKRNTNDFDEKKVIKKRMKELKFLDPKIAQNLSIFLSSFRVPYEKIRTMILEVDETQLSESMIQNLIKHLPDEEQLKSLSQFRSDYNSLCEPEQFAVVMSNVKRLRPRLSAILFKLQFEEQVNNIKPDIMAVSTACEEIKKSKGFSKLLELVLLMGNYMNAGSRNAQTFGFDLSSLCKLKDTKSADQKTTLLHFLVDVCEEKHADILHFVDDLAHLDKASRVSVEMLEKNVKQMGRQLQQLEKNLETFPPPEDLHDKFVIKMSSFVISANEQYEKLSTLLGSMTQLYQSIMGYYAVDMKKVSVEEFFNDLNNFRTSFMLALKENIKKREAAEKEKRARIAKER
# Method in brief: (§1)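 Pyrene-actin polymerization (emission read at 410 nm) driven by 2.5 nM mDia2-FH2, 20 nM INF2-(FH1-FH2) or 200 nM FRL1-(FH1-FH2), with the test compound titrated. Fluorescence corrected for compound quenching. Dose-response curves derived from the polymerization traces give IC50 and Hill coefficient.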
# [4] = biological target: T2, mDia3-FH2 (Mus musculus, UniProt O70566); experiment: pyrene-actin polymerization assay, actin assembly by mDia3-FH2; format: biochemical; details: at any concentration tested
# T2 sequence (O70566 625-1025 limits assumed): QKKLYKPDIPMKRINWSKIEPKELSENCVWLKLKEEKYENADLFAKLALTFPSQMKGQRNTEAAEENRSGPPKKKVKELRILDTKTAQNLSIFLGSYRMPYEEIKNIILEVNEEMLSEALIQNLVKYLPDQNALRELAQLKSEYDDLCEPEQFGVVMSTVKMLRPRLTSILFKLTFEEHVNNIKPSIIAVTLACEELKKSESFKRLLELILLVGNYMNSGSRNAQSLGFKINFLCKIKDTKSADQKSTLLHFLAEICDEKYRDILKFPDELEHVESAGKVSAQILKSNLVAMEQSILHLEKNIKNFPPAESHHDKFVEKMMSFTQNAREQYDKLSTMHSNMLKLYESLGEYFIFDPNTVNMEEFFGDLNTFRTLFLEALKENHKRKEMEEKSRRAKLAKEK
# Method in brief: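 Pyrene-actin polymerization (emission 410 nm) with mDia3-FH2 in two formats: 10 nM mDia3-FH2 in test compound titrations for dose-response curves (IC50, Hill coefficient), and 2.5 nM mDia3-FH2 with or without 50 μM test compound. Fluorescence corrected for compound quenching.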
# [5] = biological target: T3, FRL1-(FH1-FH2) (Mus musculus, UniProt Q9JL26); experiment: pyrene-actin polymerization assay, actin assembly by FRL1; format: biochemical; details: at 50 μM
# T3 sequence (Q9JL26 627-1018 limits assumed): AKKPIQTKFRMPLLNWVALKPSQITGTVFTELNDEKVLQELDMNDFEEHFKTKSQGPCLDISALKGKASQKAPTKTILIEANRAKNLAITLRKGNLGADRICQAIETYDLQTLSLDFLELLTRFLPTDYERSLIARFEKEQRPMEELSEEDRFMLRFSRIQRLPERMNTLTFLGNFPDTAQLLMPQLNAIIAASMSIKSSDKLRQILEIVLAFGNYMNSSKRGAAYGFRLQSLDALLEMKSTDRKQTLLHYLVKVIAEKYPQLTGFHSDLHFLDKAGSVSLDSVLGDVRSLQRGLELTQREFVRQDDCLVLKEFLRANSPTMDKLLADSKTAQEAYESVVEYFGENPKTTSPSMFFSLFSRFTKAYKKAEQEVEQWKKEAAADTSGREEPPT
# Method in brief: as §1
# [6] = biological target: INF2-(FH1-FH2) (Mus musculus, UniProt Q0GNC1); experiment: pyrene-actin polymerization assay, actin assembly by INF2; format: biochemical; details: at saturating concentrations
# Chain of INF2-(FH1-FH2) (Q0GNC1 589-979 limits assumed): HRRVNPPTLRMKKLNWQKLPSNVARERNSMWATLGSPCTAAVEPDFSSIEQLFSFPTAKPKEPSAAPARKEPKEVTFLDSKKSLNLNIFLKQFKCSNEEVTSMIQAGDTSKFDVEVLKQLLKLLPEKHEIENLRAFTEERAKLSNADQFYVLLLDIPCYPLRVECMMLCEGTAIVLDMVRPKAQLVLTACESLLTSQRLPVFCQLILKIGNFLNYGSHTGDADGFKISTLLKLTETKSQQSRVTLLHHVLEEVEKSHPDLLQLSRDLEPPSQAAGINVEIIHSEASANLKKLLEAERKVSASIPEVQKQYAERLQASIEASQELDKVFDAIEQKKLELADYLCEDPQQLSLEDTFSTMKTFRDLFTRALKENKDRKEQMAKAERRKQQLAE
# Method in brief: as §1
# [7] = biological target: T1, mDia1-FH2; experiment: equilibrium dialysis, direct binding to mDia1-FH2
# [8] = biological target: T2, mDia3-FH2; experiment: equilibrium dialysis, direct binding to mDia3-FH2
# T1 sequence (O08808 748-1175): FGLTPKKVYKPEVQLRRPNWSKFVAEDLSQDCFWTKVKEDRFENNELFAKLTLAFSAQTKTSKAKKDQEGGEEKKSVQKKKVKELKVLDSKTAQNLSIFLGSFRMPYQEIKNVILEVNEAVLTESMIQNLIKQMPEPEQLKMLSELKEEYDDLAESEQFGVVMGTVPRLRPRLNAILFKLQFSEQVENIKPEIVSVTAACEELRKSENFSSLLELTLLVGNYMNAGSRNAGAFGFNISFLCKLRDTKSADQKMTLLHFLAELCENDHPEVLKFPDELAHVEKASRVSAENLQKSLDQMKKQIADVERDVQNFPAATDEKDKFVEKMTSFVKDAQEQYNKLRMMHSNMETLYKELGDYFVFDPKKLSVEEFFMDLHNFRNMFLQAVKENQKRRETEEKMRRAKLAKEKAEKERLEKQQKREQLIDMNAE
SMILES,"Hill coefficient, inhibition of actin assembly by mDia1-FH2 [1]",IC50 [1],inhibitory effect toward polymerization of actin alone [2],inhibition of filament assembly by mDia2-FH2 compared with mDia1-FH2 (in words) [3],inhibitory activity toward actin assembly by mDia3-FH2 (in words) [4],inhibition of FRL1 [5],maximal inhibition of INF2 activity [6],binding to mDia1-FH2 by equilibrium dialysis [7],binding to mDia3-FH2 by equilibrium dialysis [8]
"O=S(=O)(O)c1cc(O)c2c(N=Nc3c(S(=O)(=O)O)cc4cc(S(=O)(=O)O)cc(O)c4c3O)cc(S(=O)(=O)O)cc2c1 [compound 1, 2-(8-hydroxy-3,6-disulfo-1-naphthylazo)-1,8-dihydroxy-naphthalene-3,6-disulfonic acid]",2.4,0.49 µM,Neither 1 nor 2 shows any inhibitory effect,–,–,–,–,–,–
"Nc1ccc(Br)cc1-c1nc2ccccc2[nH]c1=O [compound 2, 3-(2-amino-5-bromophenyl)-1H-quinoxalin-2-one]",7.6,2.1 µM,Neither 1 nor 2 shows any inhibitory effect,comparable,no inhibitory activity,incomplete,≤ 75%,effectively retained 2 in a dose-dependent manner,no binding

# Reference: article PMC2758331 (Biochemistry, 2009)
